Experimental data gathered from unrelated publications.
Protocols differ between the studies behind these lines.
Target: Mitotic checkpoint serine/threonine-protein kinase BUB1 (BUB1, Homo sapiens, UniProt O43683)

CN(CCCC(F)(F)F)c1nccc(-c2cnn3ncccc23)n1
remaining binding (binding; 1 µM): 91%

C[C@@H]1CN(c2cc(-c3n[nH]c4ccc(OC5(C)CC5)cc34)ncn2)C[C@H](C)O1
remaining binding (cell-free assay, competition with immobilised ligand; 0.1 µM): 84%

N[C@@H]1CCN(c2nccc(-c3cnn4ncccc34)n2)C1
remaining binding (binding; 1 µM): 93%

COc1cnc(Nc2cccc(S(N)(=O)=O)c2)nc1N1CCN(c2ccccc2)CC1
remaining binding (binding, competition with immobilised ligand; 1 µM): 69%

C[C@@]1(Cc2ccc(C#N)cc2)C(=O)N(c2cc(Cl)cc(Cl)c2)c2ncc(C(=O)NC3(c4nc(C5CCC5)no4)CC3)n21
remaining binding (cell-free assay, competition with immobilised ligand; 1 µM): 100%

COc1ccnn2ncc(-c3ccnc(N(C)C)n3)c12
remaining binding (binding; 1 µM): 96%

CCCCN(CCCC)C(=O)CN1C[C@H](c2cc(OC)c3c(c2)OCO3)[C@@H](C(=O)O)[C@@H]1CC(C)(C)CCC
remaining binding (cell-free assay, competition with immobilised ligand; 1 µM): 75.4%

CN(C)c1nccc(-c2cnc3ncccn23)n1
remaining binding (binding; 1 µM): 78%

C[C@@H](c1ccc(-n2cnc3c(N)ncnc32)cc1)N1CCc2nn(C)c(Cc3ccccc3)c2C1=O
remaining binding (binding, competition with immobilised ligand; 0.1 µM): 91%

c1cnn2ncc(-c3ccnc(N4CCC45COC5)n3)c2c1
remaining binding (binding; 1 µM): 46%

COc1ncc2cc3ccccc3nc2c1C#N
remaining binding (cell-free assay, competition with immobilised ligand; 5 µM): 92%

CNC(=O)[C@@H]1CC[C@@H](n2c(-c3ccc4cnccc4c3)nc3ccc(C(=O)NCc4cccc(C(N)=O)c4)cc32)C1
remaining binding (binding, competition with immobilised ligand; 1 µM): 100%

O=C(c1ccc(Nc2ncc(Cl)c(-c3ccc(Cl)s3)n2)cc1)N1CCC(N2CCCC2)CC1
remaining binding (binding, competition with immobilised ligand; 1 µM): 65%

Cc1nc(Cc2cccc(C(F)(F)F)c2)sc1-c1ccc(C(N)=O)nc1
remaining binding (cell-free assay, competition with immobilised ligand; 1 µM): 100%

O=C(c1ccc(Nc2nccc(-c3cc4ccccc4s3)n2)cc1)N1CCC(N2CCCC2)CC1
remaining binding (binding, competition with immobilised ligand; 1 µM): 45%

c1cncc(-c2cccc(Nc3nccc(NC4CCCCC4)n3)c2)c1
remaining binding (binding, competition with immobilised ligand; 10 µM): 59%

C[C@@H]1CCN(c2nccc(-c3cnn4ncccc34)n2)C1
remaining binding (binding; 1 µM): 71%

O=C(NCCCN1CCOCC1)c1ccc(Nc2ncc(Cl)c(-c3ccc(Cl)s3)n2)cc1
remaining binding (binding, competition with immobilised ligand; 1 µM): 80%

CN([C@@H]1CCc2c(CC(=O)O)c3ccccc3n2C1)S(=O)(=O)c1ccc(F)cc1
remaining binding (cell-free assay, competition with immobilised ligand; 1 µM): 79%

O=C(Nc1c[nH]nc1C(=O)NC1CCNCC1)c1cc(F)cc(F)c1
remaining binding (binding, competition with immobilised ligand; 1 µM): 100%

CCOCCn1cc(C(=O)Nc2ccc(-n3nc(-c4cccnc4)cc3C(F)(F)F)cn2)ccc1=O
remaining binding (cell-free assay, competition with immobilised ligand; 1 µM): 79%

FC(F)(F)Oc1cccc(-c2cnc3ccc(-c4ccncc4)nn23)c1
remaining binding (cell-free assay, competition with immobilised ligand; 5 µM): 13%
